Here are results for 1 compound from ChEMBL document CHEMBL4400525, “Toward a treatment of diabesity: In vitro and in vivo evaluation of uncharged bromophenol derivatives as a new series of PTP1B inhibitors” (Eur J Med Chem, 2019).

pIC50: −log10 of the molar value. The source made the active and inactive calls. The rule behind the calls is not given here.

The species entered for data set [1] is Homo sapiens. The experiment in a line: Selectivity ratio of IC50 for LAR (unknown origin) to IC50 for GST-fused PTP1B catalytic domain (1 to 321 residues) (unknown origin) expressed in Escherichia coli.
Data set [2] has as its target T1, Tyrosine-protein phosphatase non-receptor type 1 (Homo sapiens) (UniProt P18031).
T1 sequence (whole entry): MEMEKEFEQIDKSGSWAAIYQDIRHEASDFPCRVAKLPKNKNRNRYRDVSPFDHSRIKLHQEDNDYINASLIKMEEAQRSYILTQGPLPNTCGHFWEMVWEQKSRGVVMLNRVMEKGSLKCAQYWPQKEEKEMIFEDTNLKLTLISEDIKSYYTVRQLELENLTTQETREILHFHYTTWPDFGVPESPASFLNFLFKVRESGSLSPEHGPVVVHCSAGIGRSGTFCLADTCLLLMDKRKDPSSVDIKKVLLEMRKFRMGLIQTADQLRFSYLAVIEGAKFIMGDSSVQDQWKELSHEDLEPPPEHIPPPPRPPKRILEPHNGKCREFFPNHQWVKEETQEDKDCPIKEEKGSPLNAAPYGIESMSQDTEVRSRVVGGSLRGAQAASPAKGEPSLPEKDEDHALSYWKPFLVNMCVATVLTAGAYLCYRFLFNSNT
The data set is described as follows: Competitive inhibition of GST-fused PTP1B catalytic domain (1 to 321 residues) (unknown origin) expressed in Escherichia coli up to 2 uM using varying levels of pNPP as substrate by Lineweaver-Burk double reciprocal plot analysis. In a few lines:
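Kinetics were run with varying pNPP concentrations, with inhibitor at 0, 0.5, 1 and 2 µM. Km and Vmax were taken from double reciprocal plots.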

A short description of data set [3]: Acute toxicity in Kunming mouse assessed as mortality at 500 to 2000 mg/kg, po administered as single dose measured for 1 week. It counts as organism-based. Conditions: in vivo, 168 h.
Data set [4] is described as follows: Acute toxicity in Kunming mouse assessed as change in body weight at 500 to 2000 mg/kg, po administered as single dose measured for 1 week. Conditions: in vivo, 168 h. In kind it is organism-based.
Data set [5] deals with Mus musculus. The experiment in a line: Antiobesity activity in BKS db mouse assessed as decrease in abdominal fat weight at 100 mg/kg, po administered once daily for 5 weeks. It counts as functional, organism-based. In short, it runs like this: (§1)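 Diabetic BKS db mice, n = 8 per group, were given 100 mg/kg/day orally for five weeks. Vehicle- and metformin-treated db mice and vehicle-treated BKS mice served as controls. Food intake, water intake and body weight were followed weekly, and abdominal fat pads were weighed at the end. Values are mean ± SEM.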

The nature of data set [6]: Sub-acute toxicity in Kunming mouse assessed as mortality at 1000 mg/kg, po administered once daily for 14 days measured during compound dosing. It counts as organism-based. Conditions: in vivo, 336 h.
In data set [7] the test system is Mus musculus. The experiment in a line: Antidiabetic activity in BKS db mouse assessed as blood glucose level at 100 mg/kg, po administered once daily for 5 weeks measured post last dose by glucometry (reference value: 28 mM). It counts as functional.
Data set [8] can be described thus: Volume of distribution at steady state in specific pathogen free Sprague-Dawley rat at 2 mg/kg, iv or 10 mg/kg, po by LC-MS/MS analysis. It counts as ADME, organism-based. Conditions: in vivo, read-out: Vdss.
The target of data set [9] is T2, Tyrosine-protein phosphatase non-receptor type 1 (Mus musculus) (UniProt P35821).
T2 sequence (whole entry): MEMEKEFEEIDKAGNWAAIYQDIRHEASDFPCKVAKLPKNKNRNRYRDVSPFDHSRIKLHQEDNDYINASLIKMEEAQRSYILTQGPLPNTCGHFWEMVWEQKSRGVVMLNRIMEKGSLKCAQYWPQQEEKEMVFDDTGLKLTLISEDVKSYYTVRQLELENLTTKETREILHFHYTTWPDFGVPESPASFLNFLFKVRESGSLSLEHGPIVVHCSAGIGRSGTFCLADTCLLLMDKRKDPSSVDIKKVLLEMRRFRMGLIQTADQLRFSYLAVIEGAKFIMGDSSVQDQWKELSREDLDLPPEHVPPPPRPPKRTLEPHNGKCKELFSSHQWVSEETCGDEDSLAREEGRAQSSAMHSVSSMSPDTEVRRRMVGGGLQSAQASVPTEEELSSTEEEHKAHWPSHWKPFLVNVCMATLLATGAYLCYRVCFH
The data set is described as follows: Inhibition of PTP1B in mouse C2C12 cells assessed as suppression of PA-induced insulin resistance by measuring increase in insulin-mediated IRS1 phosphorylation at Y632 residue preincubated for 1 hr followed by palmitic acid stimulation for 16 hrs and subsequent insulin addition measured after 30 mins by Western blot analysis. It counts as cell-based. In general terms: A western blot detects proteins with antibodies after separation by electrophoresis.

Data set [10] relates to Mus musculus. The data set is described as follows: Antidiabetic activity in BKS db mouse assessed as improvement in insulin sensitivity at 100 mg/kg, po administered once daily for 2 weeks followed by insulin challenge and measured up to 120 mins by ITT. It counts as functional, organism-based. In short, it runs like this: (§2)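 In week 2 of treatment at 100 mg/kg/day p.o., an insulin tolerance test was run in db mice (n = 8) with 0.75 U/kg insulin. Blood glucose was followed over time and the area under the curve was calculated. Values are mean ± SEM.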

Data set [11] in a line: Sub-acute toxicity in Kunming mouse assessed as structural changes in lungs at 1000 mg/kg, po administered once daily for 14 days measured 24 hrs post last dose by gomori staining based histological analysis. In kind it is organism-based. Conditions: in vivo. In short, it runs like this: (§3)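 After 14 days of oral dosing at 1000 mg/kg body wt per day, with vehicle-treated controls, liver, heart, kidney and lung sections were Gomori-stained. Sections were examined for histological structure and cell size.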

A short description of data set [12]: Tmax in specific pathogen free Sprague-Dawley rat at 10 mg/kg, po by LC-MS/MS analysis. In kind it is ADME, organism-based. Conditions: in vivo.
Data set [13] addresses T3, Tyrosine-protein phosphatase non-receptor type 1 (Homo sapiens, UniProt P18031).
T3 sequence (P18031 whole entry): T1 sequence (whole entry)
The experiment in a line: Inhibition of GST-fused PTP1B catalytic domain (1 to 321 residues) (unknown origin) expressed in Escherichia coli using pNPP as substrate measured after 30 mins by spectrophotometric method.

Data set [14] concerns the target Tyrosine-protein phosphatase non-receptor type 1 (Homo sapiens, UniProt P18031, A27S). The data set is described as follows: Inhibition of PTP1B A27S mutant (unknown origin).
Data set [15] in a line: Sub-acute toxicity in Kunming mouse assessed as structural changes in kidneys at 1000 mg/kg, po administered once daily for 14 days measured 24 hrs post last dose by gomori staining based histological analysis. It counts as organism-based. Conditions: in vivo. In short, it runs like this: as §3
Data set [16] can be described thus: Sub-acute toxicity in Kunming mouse assessed as visual toxic effect at 1000 mg/kg, po administered once daily for 14 days measured during compound dosing. In kind it is organism-based. Conditions: in vivo, 336 h.
The target in data set [17] is T1, Tyrosine-protein phosphatase non-receptor type 1 (Homo sapiens). The experiment in a line: Binding affinity to human PTP1B (1 to 321 residues) at 50 uM by surface plasmon resonance analysis. In a few lines:
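Recombinant PTP1B was immobilized on an SPR sensor chip. Sensorgrams were recorded for the ligand injected at 50 µM.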

Data set [18] in a line: Sub-acute toxicity in Kunming mouse assessed as effect on food intake at 1000 mg/kg, po administered once daily for 14 days measured during compound dosing. It counts as organism-based. Conditions: in vivo, 336 h. In short, it runs like this:
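Mice were dosed orally with 1000 mg/kg body wt per day for 14 days alongside a vehicle-dosed group. Water intake, food intake and body weight were tracked over the dosing period and reported as mean ± SEM, n = 10.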

Data set [19] deals with Mus musculus. The data set is described as follows: Antiobesity activity in BKS db mouse assessed as decrease in body weight at 100 mg/kg, po administered once daily for 5 weeks relative to control. It counts as functional. Also noted: scale not given: the % may be the effect or the level left. In a few lines: as §1
The test system of data set [20] is Mus musculus. The experiment in a line: Antidiabetic activity in BKS db mouse assessed as improvement in insulin sensitivity by measuring decrease in glucose AUC at 100 mg/kg, po administered once daily for 2 weeks followed by insulin challenge and measured up to 120 mins by ITT. In kind it is functional, organism-based. In short, it runs like this:
as §2

Sequence of Tyrosine-protein phosphatase non-receptor type 1 (Homo sapiens, UniProt P18031, A27S) (P18031 whole entry A27S): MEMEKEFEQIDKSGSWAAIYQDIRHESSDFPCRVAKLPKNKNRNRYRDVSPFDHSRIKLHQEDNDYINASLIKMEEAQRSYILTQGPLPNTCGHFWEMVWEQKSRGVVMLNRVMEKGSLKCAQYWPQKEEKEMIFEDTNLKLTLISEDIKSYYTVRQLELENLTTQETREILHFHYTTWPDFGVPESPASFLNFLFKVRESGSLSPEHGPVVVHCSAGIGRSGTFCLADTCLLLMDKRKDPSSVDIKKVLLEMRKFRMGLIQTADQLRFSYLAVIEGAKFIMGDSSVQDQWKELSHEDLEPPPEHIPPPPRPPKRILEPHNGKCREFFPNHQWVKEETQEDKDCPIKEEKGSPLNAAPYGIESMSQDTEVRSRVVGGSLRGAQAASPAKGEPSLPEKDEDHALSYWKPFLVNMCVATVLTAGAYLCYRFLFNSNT

For orientation: Tmax means the time from dosing to the highest level. Broadly, the pIC50 is −log10 of the IC50, conventionally taken in molar units. On to `CCOc1ccc(Oc2ccc(-c3cnc(-c4cc(O)c(O)c(Br)c4Br)o3)cc2)cc1`, for which, in data set [1], the Ratio IC50 lay in the range of 20 to 200. Further, in [2], the inhibition entry is “Active”. Moreover, the Activity entry is listed as “Non-Toxic” in [3]; “Non-Toxic” in [4]; “Non-Toxic” in data set [6]; 18 mM in data set [7]; “Non-Toxic” in data set [11]; “Non-Toxic” in data set [15]. Besides, the Activity entry is reported as “Non-Toxic” in data set [16], “Toxic” in [18] and 15% in data set [19]. The result in data set [5], in [10], in data set [17] and in data set [20] was Active. Also, the Vd in data set [8] came to 4.25 L/kg. Further, in data set [9], the inhibition result was “Dose-dependent effect”. Moreover, in [12], the time of peak concentration (Tmax) is 30 min. Also, the pIC50 was 6.72 in [13] and 5.75 in data set [14].
